Source: ChEMBL document CHEMBL5338796, “Discovery of a Selective and Orally Bioavailable FGFR2 Degrader for Treating Gastric Cancer” (J Med Chem, 2023)
The source made the active and inactive calls. The calls are words filed in the database; no cut-off is given here.

What was measured:
SNU-16 = test: Antitumor activity against human SNU-16 cells xenografted in BALB/c nude mouse assessed as reduction in FGFR phosphorylation in tumor at 20 mg/kg, po measured at 4 hrs; type: functional, organism-based
Procedure, shortened: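 Female BALB/c nude mice, 5 weeks old (20–22 g), s.c. right-flank SNU-16 implants, randomized by body weight into groups (n = 5) once tumours reached 50–100 mm3. Dosing 20 mg/kg/day intragastric in 0.5% CMC-Na for 15 d; vehicle controls. Tumour width and length measured every 2 days; tumours harvested 4 h after last dose and lysates immunoblotted for pFGFR, FGFR2, pPLCγ, pErk.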

[1] = Toxicity in ICR mouse assessed as morphological changes in lung at 20 mg/kg, po measured for 30 days by hematoxyin-eosin staining based analysis; type: organism-based; conditions: in vivo, 720 h, time 30 day
Procedure, shortened: (§1)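 ICR mice (n = 6) were dosed orally at 20 mg/kg/day for 30 days, alongside vehicle-treated controls. Mortality and clinical signs were checked daily. At the end, body and organ weights were recorded. Heart, liver, spleen, lung and kidney were examined by hematoxylin and eosin staining.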

[2] = Toxicity in ICR mouse assessed as morphological changes in liver at 20 mg/kg, po measured for 30 days by hematoxyin-eosin staining based analysis; type: organism-based; conditions: in vivo, 720 h, time 30 day; procedure, shortened: as §1
NCI-H716 = test: Antiproliferative activity against human NCI-H716 cells assessed as reduction in cell viability measured for 72 hrs by celltiter-glo reagent based assay; type: functional; conditions: NCI-H716, 72 h
Procedure, shortened: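 Cancer lines KATO III, SNU16, NCI-H716, NCI-H1975, MV-4-11 and HEK293T treated 72 h; antiproliferative IC50 given as mean ± s.d. from three independent biological experiments.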

[3] = Clearance in mice at 3 mg/kg, iv measured at 0.083 to 24 hrs by LC-MS/MS analysis; conditions: mouse, in vivo
[4] = target: Protein cereblon/Fibroblast growth factor receptor 2 (Homo sapiens, UniProt P21802+Q96SW2); test: PROTAC activity at CRBN/FGFR2 in human KATO III stomach cancer cell line membrane assessed as reduction in membrane bound FGFR2 at 100 nM measured for 6 hrs by flow cytometry analysis; type: cell membranes
Procedure, shortened: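 Approx. 2 × 10^6 KATO III cells were treated 6 h at 100 nM. They were washed in cold PBS and stained with anti-FGFR2 (1:100, 4 °C, 1 h), then with Alexa Fluor 488 secondary (1:500, 4 °C, 1 h). Surface FGFR2 was read by flow cytometry on at least 100,000 events, with 488 nm excitation and FITC detection at 519 nm.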

Chain of Protein cereblon/Fibroblast growth factor receptor 2 (P21802 22-821 limits assumed): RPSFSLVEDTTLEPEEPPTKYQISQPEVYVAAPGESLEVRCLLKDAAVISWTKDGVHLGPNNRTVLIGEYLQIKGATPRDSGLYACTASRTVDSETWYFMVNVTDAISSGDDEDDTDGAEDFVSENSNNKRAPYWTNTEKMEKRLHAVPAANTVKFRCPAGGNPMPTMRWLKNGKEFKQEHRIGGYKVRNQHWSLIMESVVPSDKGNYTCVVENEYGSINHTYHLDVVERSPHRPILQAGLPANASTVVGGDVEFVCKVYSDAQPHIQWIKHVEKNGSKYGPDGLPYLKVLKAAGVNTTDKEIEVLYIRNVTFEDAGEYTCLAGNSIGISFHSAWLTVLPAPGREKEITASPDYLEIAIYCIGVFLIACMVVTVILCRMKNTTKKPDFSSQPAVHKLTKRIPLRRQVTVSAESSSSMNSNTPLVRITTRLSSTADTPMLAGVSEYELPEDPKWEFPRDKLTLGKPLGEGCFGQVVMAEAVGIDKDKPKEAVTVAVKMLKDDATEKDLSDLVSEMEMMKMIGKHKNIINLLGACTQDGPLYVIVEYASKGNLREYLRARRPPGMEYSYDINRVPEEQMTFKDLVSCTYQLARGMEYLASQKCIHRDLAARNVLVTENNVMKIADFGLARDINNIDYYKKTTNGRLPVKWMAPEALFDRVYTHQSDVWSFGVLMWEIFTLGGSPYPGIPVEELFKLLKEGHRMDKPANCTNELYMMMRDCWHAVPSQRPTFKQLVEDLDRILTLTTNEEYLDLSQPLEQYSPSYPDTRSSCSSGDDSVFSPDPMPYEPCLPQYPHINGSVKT
Chain of Protein cereblon/Fibroblast growth factor receptor 2 (Q96SW2 whole entry partner): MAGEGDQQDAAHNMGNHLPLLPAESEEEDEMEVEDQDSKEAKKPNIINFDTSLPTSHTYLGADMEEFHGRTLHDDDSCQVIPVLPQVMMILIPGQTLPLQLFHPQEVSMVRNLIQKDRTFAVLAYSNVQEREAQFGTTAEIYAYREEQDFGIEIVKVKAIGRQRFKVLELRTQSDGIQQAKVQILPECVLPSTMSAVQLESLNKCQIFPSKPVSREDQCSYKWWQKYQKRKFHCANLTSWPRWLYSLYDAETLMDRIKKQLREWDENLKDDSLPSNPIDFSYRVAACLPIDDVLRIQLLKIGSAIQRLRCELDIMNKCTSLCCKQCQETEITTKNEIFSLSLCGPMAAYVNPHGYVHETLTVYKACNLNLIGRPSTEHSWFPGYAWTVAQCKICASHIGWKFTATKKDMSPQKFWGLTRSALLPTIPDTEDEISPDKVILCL

IC50 (NCI-H716): 3.2 nM
clearance [3]: 121 mL/min/kg
Activity [4]: Active
SMILES: COc1cc(OC)c(Cl)c(NC(=O)N(C)c2cc(Nc3ccc(N4CCN(C(=O)C5CCN(c6ccc7c(c6)C(=O)N(C6CCC(=O)NC6=O)C7=O)CC5)CC4)cc3)ncn2)c1Cl (stereo unspecified)
Activity (SNU-16): Active
Activity [1]: Non-Toxic
Activity [2]: Non-Toxic
